The source of these data is ChEMBL document CHEMBL4680184, “Simple amphiphilic α-hydrazido acids: Rational design, synthesis, and in vitro bioactivity profile of a novel class of potential antimicrobial compounds” (Eur J Med Chem, 2020).

For data set [1], the system named is Staphylococcus aureus. Kind of data set: Antibacterial activity against Staphylococcus aureus ATCC 29213. It is filed as functional. The method, boiled down: (§1)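 Broth microdilution per CLSI: strains grown 6 h in BHI broth, diluted in Mueller-Hinton II broth to 1 × 10^6 cfu/mL, mixed 1:1 with serial dilutions of compound in MHII (compounds dissolved in sterile water); aerobic incubation 37 °C, 24 h. MIC = lowest concentration with no visible growth. Tetracycline internal control; triplicate.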

Data set [2] relates to Staphylococcus aureus. Kind of data set: Antibacterial activity against linezolid-methicillin-resistant Staphylococcus aureus AOUC 0915 assessed as inhibition of visible growth after 24 hrs by broth microdilution method. It is filed as functional. The essentials: as §1
The subject of data set [3] is Enterococcus faecalis. The experiment in a line: Antibacterial activity against Enterococcus faecalis ATCC 29212. It is filed as functional. The method, boiled down:
(§2)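 Compounds dissolved in sterile water at the highest achievable concentration, then serially diluted in Mueller-Hinton II broth per CLSI broth microdilution. Strains grown 6 h in BHI, diluted in MHII to 1 × 10^6 cfu/mL final. Aerobic incubation 37 °C, 24 h; tetracycline internal control; bacteria-only growth controls. MIC = lowest concentration with no visible growth; triplicate.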

Data set [4] in a line: Therapeutic index, ratio of HC50 for human erythrocytes to MIC for Escherichia coli ATCC 25922. The conditions noted are these: read-out: TI. It counts as toxicity.
Data set [5] concerns Escherichia coli. Kind of data set: Antibacterial activity against Escherichia coli ATCC 25922 assessed as inhibition of visible growth after 24 hrs by broth microdilution method. It counts as functional. The method, boiled down:
as §2
(Dilution methods test growth across graded concentrations, often in twofold steps.)

Data set [6] in a line: Therapeutic index, ratio of HC50 for human erythrocytes to MIC for Staphylococcus aureus ATCC 29213. It is filed as toxicity. The conditions noted are these: read-out: TI.
Data set [7] has as its system Staphylococcus aureus. The experiment in a line: Antibacterial activity against Staphylococcus aureus ATCC 29213 assessed as inhibition of visible growth after 24 hrs by broth microdilution method. It is filed as functional. The method, boiled down: as §2
A short description of data set [8]: Hemolytic activity against human erythrocytes measured after 1 hr by microplate reader based spectrophotometric analysis. It counts as ADME, cell-based, Erythrocyte. The method, boiled down:
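Heparinized fresh human blood washed three times in PBS pH 7.4 (1000 g, 10 min), resuspended ~20 vol %. Equal volume with 1:2 serial dilutions of compound in PBS, 1 h at 37 °C; PBS and 0.2 vol % Triton X-100 controls. Supernatant diluted 1:60, A350 read. HC50 from three- or four-parameter Hill fit; mean of three replicates.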

The next data set relates to Pseudomonas aeruginosa. Kind of data set: Antibacterial activity against Pseudomonas aeruginosa ATCC 27853 assessed as inhibition of visible growth after 24 hrs by broth microdilution method. It counts as functional. The essentials:
as §2

A further data set concerns Enterococcus faecium. Kind of data set: Antibacterial activity against Enterococcus faecium 135562 (35C) assessed as inhibition of visible growth after 24 hrs by broth microdilution method. It counts as functional. The essentials: as §2
A short description of data set [9]: Retention time of the compound by RP-HPLC analysis. It is filed as physicochemical. The essentials:
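RP-HPLC on C18 column (5 µm, 200 × 4.6 mm), 0.5 mL/min; hydrochlorides at 0.5–1 mg/mL in water:2-propanol 70:30, gradient to 10:90 over 40 min, then 20 min at 10:90. Adjusted retention time = instrumental retention time minus hold-up time.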

Data set [10] relates to Enterococcus faecalis. Kind of data set: Antibacterial activity against Enterococcus faecalis ATCC 29212 assessed as inhibition of visible growth after 24 hrs by broth microdilution method. It counts as functional. The method, boiled down:
as §2

The test system of data set [11] is Escherichia coli. Kind of data set: Antibacterial activity against gentamicin-colistin-resistant Escherichia coli 288328 assessed as inhibition of visible growth after 24 hrs by broth microdilution method. It counts as functional. The method, boiled down:
as §1

In data set [12] the test system is Escherichia coli. The experiment in a line: Antibacterial activity against Escherichia coli ATCC 25922. It counts as functional. The essentials:
as §1

Converted amounts (≈) assume the structure as drawn.

One may read the MIC as the lowest concentration found to suppress growth. Regarding `COc1cccc(OC)c1C(=O)N[C@@H]1C(=O)N2[C@@H]1SC(C)(C)[C@@H]2C(=O)O` [METHICILLIN], the results for the MIC against Staphylococcus aureus [1], in the data set on Staphylococcus aureus [2] and against Enterococcus faecalis [3] were 0.5 µg/mL (≈ 1.31 µM), more than 1020 µg/mL and more than 16 µg/mL, respectively.

A word on the HC50: it is the concentration that lyses half of the red blood cells. With `CCCCCCCCCCCCNC(=O)CN(NC(=O)CCCCCCCCCCC)C(=O)CN.Cl`, the selectivity ratio in data set [4] and in [6] was less than 3.4 each time. The minimal inhibitory concentration (MIC) in the data set on Escherichia coli [5] was more than 128 µg/mL; in the data set with Staphylococcus aureus [7] it was more than 128 µg/mL; in the data set on Pseudomonas aeruginosa, more than 128 µg/mL; with Enterococcus faecium it was 128 µg/mL; in the data set with Enterococcus faecalis [10], 128 µg/mL. For the same compound, in [8], the HC50 at 1 h is 438 µg/mL. For the same compound, the Retention_time in data set [9] came out at 29.1 min.

Turning to `CCCCCCCC(=O)NN(CC(=O)NCCC)C(=O)CN.Cl`, the selectivity ratio in [4] and in [6] was 0.4 throughout. Further, the MIC with Escherichia coli [5] worked out at 1020 µg/mL; with Staphylococcus aureus [7] it was 1020 µg/mL; in the data set with Pseudomonas aeruginosa, 2050 µg/mL; in the data set on Enterococcus faecium it was 1020 µg/mL; in the data set with Enterococcus faecalis [10], 1020 µg/mL. In addition, in [8], the 50% haemolytic concentration (HC50) at 1 h is 433 µg/mL. In data set [9], this compound had a Retention_time of 5.2 min.

As to `CCCNC(=O)CN(NC(=O)OCc1ccccc1)C(=O)CN.Cl`, the selectivity ratio in data set [4] and in [6] was 1.5 each time. Also, the MIC with Escherichia coli [5] was 512 µg/mL; in the data set on Staphylococcus aureus [7] it was 512 µg/mL; with Pseudomonas aeruginosa it was 512 µg/mL; with Enterococcus faecium, 512 µg/mL; with Enterococcus faecalis [10], 1020 µg/mL. Besides, the HC50 at 1 h in data set [8] stood at 775 µg/mL. The compound also had a Retention_time in [9] of 3.4 min.

Consider `CCCCCCCCCCCC(=O)NN(CC(=O)NCCCCCCCC)C(=O)CN.Cl`, for which the results for the selectivity ratio in [4] and in data set [6] were 3.8 and 7.6, respectively. The minimum inhibitory concentration (MIC) in the data set with Escherichia coli [5] was 128 µg/mL; in the data set with Staphylococcus aureus [7] it was 64 µg/mL; in the data set with Pseudomonas aeruginosa, 128 µg/mL; in the data set with Enterococcus faecium, 8 µg/mL; in the data set on Enterococcus faecalis [10], 16 µg/mL. In addition, the HC50 at 1 h in [8] amounted to 486 µg/mL. The Retention_time in data set [9] was 23.5 min.

On to `CCCCCCCCCCCC(=O)NN(CC(=O)NCCC)C(=O)CN.Cl`, for which the selectivity ratio in data set [4] and in data set [6] was 2.6 throughout. Also, the minimum inhibitory concentration (MIC) in the data set on Escherichia coli [5], in the data set with Staphylococcus aureus [7], in the data set with Pseudomonas aeruginosa, in the data set with Enterococcus faecium and in the data set with Enterococcus faecalis [10] was 64 µg/mL throughout. For the same compound, the concentration for 50% haemolysis (HC50) at 1 h in data set [8] came to 167 µg/mL. Besides, the Retention_time in data set [9] stood at 16.6 min.

In the case of `CCCCCCCCNC(=O)CN(NC(=O)C(C)(C)C)C(=O)CN.Cl`, the selectivity ratio is 3 in [4] and 1.5 in data set [6]. Moreover, the minimum inhibitory concentration (MIC) amounted to 256 µg/mL with Escherichia coli [5]; 512 µg/mL in the data set with Staphylococcus aureus [7]; 512 µg/mL in the data set on Pseudomonas aeruginosa; 256 µg/mL with Enterococcus faecium; 256 µg/mL in the data set on Enterococcus faecalis [10]. Besides, the HC50 at 1 h in [8] was 775 µg/mL. Also, the Retention_time in data set [9] was 11.7 min.

In the case of `CCCCCCCCCCCCNC(=O)CN(NC(=O)CCCCCCC)C(=O)CN.Cl`, the selectivity ratio in [4] is 1.4; in [6], 5.7. Moreover, the MIC worked out at 256 µg/mL with Escherichia coli [5]; 64 µg/mL with Staphylococcus aureus [7]; 512 µg/mL with Pseudomonas aeruginosa; 16 µg/mL in the data set with Enterococcus faecium; 32 µg/mL with Enterococcus faecalis [10]. Also, the HC50 at 1 h in [8] came out at 367 µg/mL. The Retention_time in data set [9] is reported as 24 min.

Regarding `CCCCCCCCNC(=O)CN(NC(C)=O)C(=O)CN.Cl`, the selectivity ratio was 0.9 in data set [4] and 1.7 in data set [6]. Further, the minimum inhibitory concentration (MIC) worked out at 256 µg/mL in the data set with Escherichia coli [5]; 128 µg/mL with Staphylococcus aureus [7]; 256 µg/mL in the data set with Pseudomonas aeruginosa; 128 µg/mL in the data set with Enterococcus faecium; 256 µg/mL with Enterococcus faecalis [10]. In [8], this compound showed a 50% haemolytic concentration (HC50) at 1 h of 223 µg/mL. The compound further had a Retention_time in data set [9] of 9.3 min.

In the case of `CCCCCCCCCCCCCCCCCC(=O)NN(CC(=O)NCCCCCCCCCCCC)C(=O)CN.Cl`, the selectivity ratio is 0.2 in [4] and 0.5 in [6]. In addition, the minimal inhibitory concentration (MIC) was found to be 512 µg/mL in the data set on Escherichia coli [5]; 256 µg/mL with Staphylococcus aureus [7]; 512 µg/mL in the data set on Pseudomonas aeruginosa; 256 µg/mL in the data set with Enterococcus faecium; 512 µg/mL in the data set with Enterococcus faecalis [10]. The same compound showed a 50% haemolytic concentration (HC50) at 1 h in data set [8] of 124 µg/mL. The compound further came in with a Retention_time in [9] of 35.8 min.

Turning to `CCCCCCCCNC(=O)CN(NC(=O)OCc1ccccc1)C(=O)CN.Cl`, the selectivity ratio in data set [4] and in data set [6] was 3 in each case. Besides, the MIC in the data set on Escherichia coli [5] came to 64 µg/mL; with Staphylococcus aureus [7], 64 µg/mL; in the data set with Pseudomonas aeruginosa it was 128 µg/mL; in the data set with Enterococcus faecium, 64 µg/mL; in the data set on Enterococcus faecalis [10], 128 µg/mL. Moreover, the HC50 at 1 h in data set [8] turned out to be 189 µg/mL. In data set [9], the Retention_time came out at 14.3 min.

In the case of `CCCCCCCCCCCCCCCCCCNC(=O)CN(NC(=O)OCc1ccccc1)C(=O)CN.Cl`, the selectivity ratio in data set [4] and in data set [6] was 0.5 throughout. Also, the minimal inhibitory concentration (MIC) in the data set with Escherichia coli [5] is 512 µg/mL; in the data set with Staphylococcus aureus [7], 512 µg/mL; in the data set on Pseudomonas aeruginosa, 512 µg/mL; with Enterococcus faecium, 256 µg/mL; in the data set with Enterococcus faecalis [10] it was 512 µg/mL. Also, the 50% haemolytic concentration (HC50) at 1 h in data set [8] worked out at 243 µg/mL. For the same compound, in data set [9], the Retention_time was determined as 30.9 min.

In the case of `CCCCCCCCCCCCNC(=O)CN(NC(C)=O)C(=O)CN.Cl`, the selectivity ratio in data set [4] and in data set [6] was 2 throughout. The MIC in the data set with Escherichia coli [5] came to 64 µg/mL; in the data set on Staphylococcus aureus [7], 64 µg/mL; with Pseudomonas aeruginosa it was 64 µg/mL; in the data set on Enterococcus faecium, 32 µg/mL; in the data set on Enterococcus faecalis [10], 32 µg/mL. Also, the HC50 at 1 h in data set [8] stood at 127 µg/mL. In addition, the Retention_time in data set [9] is 17.5 min.

Regarding `CCCCCCCCNC(=O)CN(NC(=O)c1ccccc1)C(=O)CN.Cl`, the selectivity ratio in data set [4] and in data set [6] was 2.9 each time. Also, the minimum inhibitory concentration (MIC) with Escherichia coli [5], with Staphylococcus aureus [7], with Pseudomonas aeruginosa, in the data set with Enterococcus faecium and with Enterococcus faecalis [10] was 128 µg/mL each time. The HC50 at 1 h in data set [8] turned out to be 368 µg/mL. This compound had a Retention_time in [9] of 12.3 min.

Consider GENTAMICIN, for which the MIC was 128 µg/mL in the data set with Escherichia coli [11], 0.12 µg/mL against Staphylococcus aureus [1], 0.25 µg/mL in the data set with Escherichia coli [12] and 4 µg/mL with Enterococcus faecalis [3].

As for `CCCCCCCCCCCCCCCCCCNC(=O)CN(NC(=O)CCCCCCCCCCC)C(=O)CN.Cl`, the selectivity ratio in data set [4] is less than 0.7; in data set [6], 1.4. Also, the minimal inhibitory concentration (MIC) was more than 512 µg/mL in the data set on Escherichia coli [5]; 256 µg/mL in the data set on Staphylococcus aureus [7]; 512 µg/mL in the data set with Pseudomonas aeruginosa; 512 µg/mL in the data set with Enterococcus faecium; 512 µg/mL with Enterococcus faecalis [10]. The HC50 at 1 h in data set [8] came out at 364 µg/mL. For the same compound, the Retention_time in data set [9] is 35.9 min.

Take `CCCCCCCCCCCCCCCCCCNC(=O)CN(NC(C)=O)C(=O)CN.Cl`: the selectivity ratio in [4] turned out to be 0.5; in data set [6], 0.9. In addition, the minimal inhibitory concentration (MIC) turned out to be 512 µg/mL with Escherichia coli [5]; 256 µg/mL in the data set with Staphylococcus aureus [7]; 512 µg/mL in the data set on Pseudomonas aeruginosa; 32 µg/mL with Enterococcus faecium; 32 µg/mL with Enterococcus faecalis [10]. Besides, in data set [8], the concentration for 50% haemolysis (HC50) at 1 h was 228 µg/mL. Besides, the Retention_time in data set [9] is given as 28 min.
